The text below walks through data of PubChem BioAssay AID504365 (Broad Institute, 2011).

Test [1] in a line: apoptosis induction in A1-reliant human Mel501 line – Mel501 cells, luminescence, dry powder, set 2, orthogonal assay for A1 inhibitor project, dose response (AID 504365). The conditions noted are these: Mel501 cells, caspase-3/7 Glo luminescence, 6 h. In a few lines:
(§1)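 material = Mel501 human cell line, caspase-3/7 luminescence assay | amount = 2500 Mel501 cells per well | medium = RPMI-1640, 10% FBS, TSA | doses = pin-transferred compound | incubation = 6 h compound (37 °C, 5% CO2), then 1 h Caspase-Glo | technique = Caspase-Glo 3/7 luminescence | read-out basis = caspase activation from luminescence increase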

For test [2], the system named is Mel501 cells, caspase-3/7 Glo luminescence, 6 h. The test is described as above. In a few lines: as §1

Calls of active or inactive are those of the source.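 How the source made its calls: active means fitted curve reaches 10% of the positive control caspase activation at or below the top valid tested dose; inactive means signal shifts the opposite way, plus the rest.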 Some results are limits rather than exact numbers.

Turning to `O=C(COc1ccc(Cl)cc1Cl)NNc1nc(N2CCOCC2)nc(N2CCOCC2)n1`, in test [1] (at 35 µM (top of the series)), the caspase activation was -1.89% (inactive).
Consider `CCn1c(=O)c(Sc2ccc(C)cc2)c(Sc2ccc(C)cc2)c2ccccc21`, for which the caspase activation in test [1] (at 35 µM (top of the series)) is -1.83% (inactive).
Take `Cn1c(=O)c([N+](=O)[O-])c(S(C)(=O)=O)c2ccccc21`: the caspase activation in test [1] (at 35 µM (top of the series)) was -1.8% (inactive).
In the case of `CCn1c(=O)c([N+](=O)[O-])c(Cl)c2ccccc21`, in test [1] (at 35 µM (top of the series)), the caspase activation was 2.55% (inactive).
Consider `COCCn1c(=O)c([N+](=O)[O-])c(Cl)c2ccccc21`, for which the caspase activation in test [1] (at 35 µM (top of the series)) was 6.5% (inactive).
Consider `COCCn1c(=O)c(Sc2ccc(C)cc2)c(Sc2ccc(C)cc2)c2ccccc21`, for which the caspase activation in test [1] (at 35 µM (top of the series)) is -1.29% (inactive).
Regarding `COc1nc2ccccc2c(Cl)c1[N+](=O)[O-]`, the caspase activation in test [1] (at 35 µM (top of the series)) was -1.96% (inactive).
With `COc1c([N+](=O)[O-])c(=O)n(C)c2ccccc12`, the caspase activation in test [1] (at 35 µM (top of the series)) is -0.501% (inactive).
With `Cc1ccc(Sc2c(Sc3ccc(C)cc3)c3ccccc3n(Cc3ccccc3)c2=O)cc1`, in test [1] (at 35 µM (top of the series)), the caspase activation was -1.23% (inactive).
`O=c1c([N+](=O)[O-])c(Cl)c2ccccc2n1Cc1ccccc1`: in test [2], the AC10 is 30.2 µM.
For the molecule `Cc1ccc(S(=O)(=O)c2c([N+](=O)[O-])c(=O)n(C)c3ccccc23)cc1`, the caspase activation in test [1] (at 35 µM (top of the series)) was -0.501% (inactive).
For the molecule `COCCn1c(=O)c([N+](=O)[O-])c(Sc2ccc(C)cc2)c2ccccc21`, in test [1] (at 35 µM (top of the series)), the caspase activation was -1.69% (inactive).
For `O=c1[nH]c2ccccc2c(Cl)c1[N+](=O)[O-]`, the AC10 in test [2] was > 35 µM (inactive).
With `Cc1ccc(Sc2c([N+](=O)[O-])c(=O)n(C)c3ccccc23)cc1`, the caspase activation in test [1] (at 35 µM (top of the series)) is -1.78% (inactive).
`COc1nc2ccccc2c(Sc2ccc(C)cc2)c1[N+](=O)[O-]`: the caspase activation in test [1] (at 35 µM (top of the series)) was -2.73% (inactive).
On the same count and under the same terms, with `COc1ccc(CCNc2nc(N3CCOCC3)nc(N3CCOCC3)n2)cc1OC` the figure was 0.627% (inactive); with `Cc1ccc(Sc2c([N+](=O)[O-])c(=O)n(Cc3ccccc3)c3ccccc23)cc1`, -2.41% (inactive); with `O=c1[nH]c2ccccc2c(O)c1[N+](=O)[O-]`, -2.05% (inactive).
Still for that read-out and setting: with `Cc1ccc(Sc2c(Sc3ccc(C)cc3)c3ccccc3n(C)c2=O)cc1` the figure was -1.69% (inactive); with `COc1ccc(CCNc2nc(N3CCCC3)nc(N3CCCC3)n2)cc1OC`, 0.012% (inactive).
With `COc1ccc(N2CCN(c3nc(NCCc4ccc(OC)c(OC)c4)nc(N4CCOCC4)n3)CC2)cc1`, in test [1] (at 35 µM (top of the series)), the caspase activation is -1.94% (inactive).
Consider `Cn1c(=O)c([N+](=O)[O-])c(Cl)c2ccccc21`, for which, in test [2], the AC10 was > 35 µM (inactive).
Consider `C/C(=N\Nc1nc(N2CCCCC2)nc(N2CCCCC2)n1)c1ccc(F)cc1`, for which the caspase activation in test [1] (at 35 µM (top of the series)) was -1.18% (inactive).
Regarding `CC1(C)CCC(c2ccc(Cl)cc2)=C(CN2CCN(c3ccc(C(=O)NS(=O)(=O)c4ccc(N[C@H](CCN5CCOCC5)CSc5ccccc5)c(S(=O)(=O)C(F)(F)F)c4)cc3)CC2)C1`, the caspase activation in test [1] (at 16 µM (top of the series)) was 0.95% (inactive).
For the molecule `Cn1c(=O)c(Sc2ccccn2)c(Sc2ccccn2)c2ccccc21`, the caspase activation in test [1] (at 35 µM (top of the series)) was -2.24% (inactive).
With `Cn1c(=O)c([N+](=O)[O-])c(Sc2ccccn2)c2ccccc21`, the caspase activation in test [1] (at 35 µM (top of the series)) is -1.77% (inactive).
In the case of `CCn1c(=O)c([N+](=O)[O-])c(Sc2ccc(C)cc2)c2ccccc21`, in test [1] (at 35 µM (top of the series)), the caspase activation is -0.736% (inactive).
